# From PubChem BioAssay
# Rows were chosen to be rich in hits. Some 1.5% of all compounds tested hit in one or more screens of this group.
# APJ antag = antagonists of human apelin receptor APJ, primary screen, CHO-K1 cells, beta-arrestin complementation, luminescence; P35414; inhibition, % at 20 µM; actives 0.32% (n = 330,000);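 active = inhibition above about 40% at 20 µM, limit read from the data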;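 note: cells challenged with 10 nM apelin-13 agonist together with compound; plate controls were apelin-13 plus DMSO wells for no effect and DMSO wells lacking apelin-13 for full effect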
# Target sequence (P35414 whole entry, looked up): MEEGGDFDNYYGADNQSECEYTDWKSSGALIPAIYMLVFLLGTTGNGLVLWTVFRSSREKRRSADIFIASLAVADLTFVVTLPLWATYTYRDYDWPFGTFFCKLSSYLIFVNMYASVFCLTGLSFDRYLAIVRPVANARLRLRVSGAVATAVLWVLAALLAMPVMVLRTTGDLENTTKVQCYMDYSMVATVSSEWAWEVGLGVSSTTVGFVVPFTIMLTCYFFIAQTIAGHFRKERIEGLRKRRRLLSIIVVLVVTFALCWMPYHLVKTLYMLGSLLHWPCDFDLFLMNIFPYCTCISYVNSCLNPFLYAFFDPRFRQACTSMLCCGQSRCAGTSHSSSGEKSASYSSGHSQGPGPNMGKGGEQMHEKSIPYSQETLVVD
# CCR6 antag = CCR6 receptor antagonists, primary screen, cell-based, CHO-K1, luminescence, beta-arrestin, uHTS. AID 493098, 2011. CHO-K1 CCR6 PathHunter beta-arrestin, CCL20-stimulated. inhibition, % at 20 µM. C-C chemokine receptor type 6 (Homo sapiens), P51684. actives 0.49% (n = 340,000);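 active = compounds whose inhibition of the agonist-driven luminescence signal at 20 µM reaches about 50%, limit read from the data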;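 note: cells stimulated with CCL20 at 14 nM final; plate controls were DMSO with CCL20 for no effect and DMSO without agonist for full effect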
# APJ ag = agonists of human apelin receptor APJ, primary screen, CHO-K1 cells, PathHunter beta-arrestin, luminescence; 0% DMSO wells, 100% apelin; P35414; activation, % at 20 µM; actives 0.11% (n = 330,000);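 active = activation more than six SD over the plate average, tested at 20 µM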;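 note: 0% = DMSO alone and 100% = apelin-13 at 10 nM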
#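 Assay system: CHO-K1 APJ beta-arrestin complementation cell line / Compound: single test compound dose, 20 µM final, 1% DMSO / Times: overnight seeding, 90 min compound at 25 °C, 1 h detection / Technique: beta-gal luminescence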
# CXCR6 inh = CXCR6 receptor inhibitors, primary screen, cell-based, beta-arrestin, luminescence, CHO-K1 PathHunter, 1536-well; inhibition, % at 20 µM; actives 0.36% (n = 360,000); in the data active = inhibition above about 34%, passing the limit was not always enough;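 note: antagonist mode with CXCL16 agonist at 10 nM final; 0% = 10 nM CXCL16 with DMSO and 100% = unstimulated wells without agonist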
# EBI2 block = EBI2 receptor antagonists, beta-arrestin recruitment, primary screen, cell-based, luminescence, 7a,25-OHC stimulation, uHTS. G-protein coupled receptor 183 (Homo sapiens), P32249. 7a,25-OHC stimulated. inhibition, % at 5 µM. actives 0.81% (n = 360,000). AID 651636, 2012; in the data active = inhibition above about 38%;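 note: enzyme fragment complementation signal reports receptor beta-arrestin coupling in cells; 0% = agonist plus DMSO wells and 100% = wells without agonist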
# EBI2 antag conf = EBI2 antagonist hit retest, beta-arrestin, confirmation, cell-based, single concentration, luminescence, 7a,25-OHC stimulation; shares compounds with EBI2 block; 7a,25-OHC antagonism; inhibition, % at 5 µM; actives 29% (n = 2,400);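 active = inhibition of at least 50%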
# EBI2 ag = EBI2 agonist activity of antagonist hits, confirmation, counter-screen for EBI2 antagonist project, cell-based, single concentration, agonist mode, luminescence | shares compounds with EBI2 block | EBI2-expressing cells, 60 min; 0% vehicle, 100% 7α,25-dihydroxycholesterol control | 2,400 tested, under 10 active | activation, % at 5 µM;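 active = activation of at least 50%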
# bGal counter = E. coli beta-galactosidase enzyme inhibition, confirmation, counter-screen for EBI2 antagonist project, biochemical, luminescence, single concentration | AID 652176, 2013 | actives 1% (n = 2,400) | purified beta-galactosidase, luminescent Galacton Star, 15 min | inhibition, % at 5 µM | shares compounds with EBI2 block;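 active = replicate-average signal at least 3 plate SD below neutral wells, shown as high inhibition, flagging enzyme-inhibiting false positives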;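 note: 0% = DMSO wells with enzyme and 100% = wells lacking enzyme; higher means stronger loss of beta-gal luminescence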
# The depositor's hits bear a star; . = no result shown.
SMILES,APJ antag,CCR6 antag,APJ ag,CXCR6 inh,EBI2 block,EBI2 antag conf,EBI2 ag,bGal counter
COc1ccc([C@H]2CC(=O)C=C(c3ccc4ncccc4c3)C2)cc1,-6.4,16.6,-0.9,6.7,82.1*,58.5*,0.2,8.0
CC[C@]12c3[nH]c4ccccc4c3CCN1C(=O)C(CC(=O)NCc1ccco1)C[C@@H]2C(=O)N1CCN(C(=O)c2ccco2)CC1 (stereo partly drawn),-2.7,9.2,-2.4,3.9,0.2,.,.,.
Cc1ccc(S(=O)(=O)N2CCC(C(=O)OCCOc3ccccc3)CC2)cc1C,10.4,12.6,-4.1,-8.6,45.5*,40.2,-1.5,-20.1
Nc1cccc2c1C(=O)N(C(=O)c1ccco1)C2=O,21.4,4.8,-2.3,-1.7,3.4,.,.,.
O=C(Cc1ccc(-n2c(=O)c3ccccc3n(Cc3ccccc3Cl)c2=O)cc1)NCC1CCCO1 (stereo not drawn),2.0,13.1,-6.5,12.0,3.9,.,.,.
CCCC(=O)n1nc(-c2ccccc2)nc1SC,-0.5,-8.4,-7.7,-7.8,42.7*,24.2,1.2,7.2
CCN(CC)c1ccc(NC(=O)COc2ccc(C)cc2)cc1,-8.4,11.2,0.5,-8.4,48.2*,4.8,-0.5,-12.6
O=C(NC(c1ccccc1)c1ccccc1)c1ccc(CO)cc1,10.7,11.2,-0.9,0.6,2.9,.,.,.
COc1ccc(C2=CC(=O)CC(c3ccccc3)C2)cc1 (stereo not drawn),14.3,15.4,0.2,8.6,25.8,.,.,.
COC(=O)Cc1ccc(NC(=O)c2ccc3c(c2)C(=O)N(Cc2ccco2)C3=O)cc1,-7.6,9.7,-1.6,-7.5,51.5*,24.3,2.1,9.0
O=C(COc1ccc(-c2ccccc2)cc1)NNC(=O)NC1CCCCC1,-6.6,12.2,-2.2,-5.5,2.3,.,.,.
O=C(C1=C[C@H](c2ccc(Br)cc2)C[C@H](OCCCCO)O1)N1CCN(Cc2ccc3c(c2)OCO3)CC1,-2.8,23.8,8.7,-7.1,12.5,.,.,.
Cc1[nH]c(-c2ccc(F)cc2)cc1C(=O)N1CCN(c2ccccc2F)CC1,4.7,-27.6,-0.4,10.9,90.9*,85.2*,-0.3,8.5
Cc1ccc(OCC(=O)Nc2ccc(N(C)C)cc2)cc1,-26.4,11.9,-2.0,-3.4,0.7,.,.,.
CCOC(=O)N1CCN(S(=O)(=O)/C=C/c2ccccc2)CC1,-9.1,-23.6,-2.8,3.6,-2.1,.,.,.
COc1ccccc1N1CCN(C(=O)c2ccoc2C)CC1,-8.7,-19.6,-1.8,0.0,-6.9,.,.,.
N#C/C(=C\c1ccc(Cl)c([N+](=O)[O-])c1)c1ccccn1,-6.7,-5.4,5.4,-13.4,52.9*,58.3*,3.3,-0.4
Cc1ccc(OCCCC(=O)N2CCN(S(=O)(=O)c3cccc(F)c3)CC2)cc1,-60.0,15.0,-5.7,6.2,52.8*,12.9,-1.2,-13.6
COc1ccccc1/C=N/Nc1nc(C)cc(=O)[nH]1,.,.,.,2.7,-9.5,.,.,.
CCc1nc2ccc(C(=O)NCCOc3ccc(OC)cc3)cn2c1N(CC)Cc1ccc(OC)c(OC)c1,.,.,.,0.7,57.7*,37.5,-1.7,-8.6
COc1ccc(C2CCCN2C(=O)Nc2ccc(Cl)cc2)cc1OC (stereo not drawn),0.4,11.2,-2.0,-6.4,59.0*,48.5,0.7,6.2
CN(Cc1ccco1)Cc1ccc(O)c2ncccc12,-4.3,6.0,-4.0,5.4,-28.5,.,.,.
O=C(NCc1ccccc1)c1ccc(CN2CCC(Cc3ccccc3)CC2)cc1,1.4,8.1,-3.6,5.2,49.6*,18.6,0.1,0.3
O=C(CCCOc1ccccc1)N1CCN(S(=O)(=O)c2ccccc2)CC1,-2.4,-2.3,-4.8,1.8,46.0*,40.0,0.9,1.1
CCN(CC)S(=O)(=O)c1cc([N+](=O)[O-])ccc1N1CCC(C(N)=O)CC1,2.3,8.6,-0.4,4.0,-4.4,.,.,.
SMILES,APJ antag,CCR6 antag,APJ ag,CXCR6 inh,EBI2 block,EBI2 antag conf,EBI2 ag,bGal counter
Cc1ccc(OCCOC(=O)C2CCN(S(=O)(=O)c3ccc(C)c(C)c3)CC2)cc1,11.1,1.8,-1.7,-1.0,56.3*,26.0,-0.1,6.5
CC(=O)Nc1ccc(NC(=O)CN2C(=O)COc3ccc(S(=O)(=O)N4CCOCC4)cc32)cc1,19.5,7.4,-4.6,-0.8,-1.5,.,.,.
Nc1c(C(=O)c2ccccc2)sc(Nc2ccccc2)c1S(=O)(=O)c1ccccc1,-12.4,32.1,-2.9,19.9,45.6*,50.4*,4.2,3.5
CN1CCN(C(=O)c2cc3cc(Cl)ccc3[nH]2)CC1,-12.4,8.7,-1.5,2.3,56.2*,32.2,1.5,2.5
O=C(COC(=O)c1cnccn1)c1ccc2ccccc2c1,30.3,30.7,-1.7,10.5,-4.5,.,.,.
CC(=O)N1CCN(C(=O)c2cc(S(=O)(=O)Nc3ccc(S(C)(=O)=O)cc3)ccc2Cl)CC1,-5.0,7.3,-3.4,-1.2,-4.1,.,.,.
COc1cc(CN2CCN(C(=O)c3ccc(-c4ccccc4)cc3)CC2)cc(OC)c1OC,-3.9,8.1,-2.7,10.5,47.9*,32.5,0.3,8.3
S=C(Nc1ccccc1)Nc1ccc2cn[nH]c2c1,-1.8,-8.3,2.3,-8.1,3.0,.,.,.
O=C1C2C(c3ccccc3)(C(=O)N1c1ccc(Cl)cc1)C2(c1ccccc1)c1ccccc1 (stereo not drawn),2.3,21.4,-1.4,-1.5,-8.8,.,.,.
COc1cccc(CN2CCN(C(=O)c3ccc(-c4ccccc4)cc3)CC2)c1OC,0.4,7.8,-4.4,-1.9,64.6*,43.5,-0.1,9.5
CN(C)c1ccc(N=Nc2ccc(S(N)(=O)=O)cc2)cc1,23.9,29.0,-7.9,19.5,10.4,.,.,.
CC(=NCCc1c(C)[nH]c2ccc(OCc3ccccc3)cc12)C1=C(O)CC(c2ccccc2)CC1=O (stereo not drawn),6.5,8.4,0.4,9.1,46.4*,25.1,0.5,4.6
N#C/C(=C\c1ccccc1)C(=O)Nc1cc(S(=O)(=O)N2CCOCC2)ccc1N1CCCC1,4.3,20.5,6.7,0.0,75.0*,65.8*,-1.2,-13.2
Cc1ccc(C2CC(=O)C=C(Nc3ccc(Cl)cc3)C2)cc1 (stereo not drawn),-0.3,-3.3,-2.3,-5.0,74.6*,64.4*,2.7,5.9
COc1ccccc1N1CCN(C(=O)c2cc(-c3ccc(F)cc3)[nH]c2C)CC1,-5.0,7.0,0.9,8.4,95.3*,71.5*,-0.7,-6.0
